The values that follow come from the array DNA melting data of Ke et al. (doi:10.1101/2024.01.08.574731).

Data set [1] can be described thus: folding enthalpy; higher = less favourable; fluorescence melt of hairpins on a sequencing array, two-state fit. The note with it: sodium 0.088 M. In short, it runs like this:
(§1)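 Library hairpins on a sequenced MiSeq flow cell carried annealed Cy3 and quencher oligos, and their Cy3 fluorescence was imaged in 50 mM Na-HEPES pH 8.0 with 25 mM NaCl, in 2.5 °C steps up to 60 °C. Signals were normalised to Cy3 before quenching and to control constructs. Melting temperature and folding enthalpy were obtained from bootstrapped two-state fits, combined by inverse-variance weighting across four replicates, and the fitted temperatures were then raised by 9.35 °C to match UV melts.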

Data set [2] is described as follows: melting temperature; fluorescence melt of hairpins on a sequencing array, two-state fit, raised by 9.35 °C to match UV melts. Conditions: sodium 0.088 M. In short, it runs like this:
as §1

Regarding GCGACACCGAAAGGTCGC (((..(((....)))))), the folding enthalpy in data set [1] was -34.6 kcal/mol. Also, in data set [2], the Tm was 61.1 °C.

In the case of GCGTAGTCGAAAGACCGC (((..(((....)))))), in data set [1], the folding enthalpy was -28.9 kcal/mol. Also, the Tm in data set [2] was 52 °C.

Consider GAAAACGAAAGTTTTTC ((((((....))).))), for which the folding enthalpy in data set [1] is -17.8 kcal/mol. For the same sequence, the Tm in data set [2] worked out at 42.1 °C.

Regarding GGCCCCGCGAAAGCGGCC (((..(((....)))))), the folding enthalpy in data set [1] was -9.49 kcal/mol. Further, the Tm in data set [2] came to 41 °C.

Turning to GTGGGCGAAAGCCTCCAC ((((((....)))..))), the folding enthalpy in data set [1] was -11.7 kcal/mol. Also, the Tm in data set [2] worked out at 37.6 °C.

Take GAACGCGAAAGCGACTTC ((((((....)))..))): in data set [1], the folding enthalpy was -13.8 kcal/mol. In data set [2], the Tm is 46.1 °C.

For the sequence GTCCATGGAAACATGGAC (((((((....))))))), the folding enthalpy in data set [1] is -41.8 kcal/mol. In addition, in data set [2], the Tm was 63.6 °C.

Take GGCATGGGAAACCGTGTC (.((.((....)).)).): the folding enthalpy in data set [1] is -33.7 kcal/mol. The Tm in data set [2] turned out to be 43.3 °C.

For GACAACGAAAGTTGCGTC ((((((....)))..))), the folding enthalpy in data set [1] is -12.1 kcal/mol. In data set [2], the Tm is 40.6 °C.

For the sequence GTCCTGGGAAACCAGAAC ((.((((....)))).)), in data set [1], the folding enthalpy is -19.7 kcal/mol. In addition, the Tm in data set [2] stood at 35.5 °C.

Regarding GAACGGCGAAAGCCCTTC (((.(((....))).))), the folding enthalpy in data set [1] is -12.4 kcal/mol. Further, the Tm in data set [2] turned out to be 32.8 °C.

As for GTTTGCGAAAGCAAAAAC ((((((....)))..))), in data set [1], the folding enthalpy was -10.9 kcal/mol. Also, the Tm in data set [2] worked out at 40.3 °C.

For the sequence GCGTTGCGAAAGCGTCGC (((..((....))..))), the folding enthalpy in data set [1] was -20.8 kcal/mol. The Tm in data set [2] was 63.6 °C.

GGGGATACGAAAGTACCC (((..(((....)))))): in data set [1], the folding enthalpy was -24.2 kcal/mol. For the same sequence, in data set [2], the Tm amounted to 49.2 °C.

With CGGACGGAAACGTCGCCG ((((((....)))..))), the folding enthalpy in data set [1] is -12.1 kcal/mol. Besides, the Tm in data set [2] stood at 34.5 °C.

GCCCGGCGAAAGCCTGGC (((.(((....))).))): the folding enthalpy in data set [1] was -25.8 kcal/mol. For the same sequence, in data set [2], the Tm was found to be 64.6 °C.

For the sequence GGGAGTCCGAAAGGACCC (((..(((....)))))), the folding enthalpy in data set [1] is -14 kcal/mol. The Tm in data set [2] came to 53.6 °C.

For TGGTGGAAACACCA (((((....))))), the folding enthalpy in data set [1] is -22.2 kcal/mol. In addition, the Tm in data set [2] was 52.4 °C.

As for CGCTCGGAAACGAATGCG ((((((....)))..))), the folding enthalpy in data set [1] was -23.3 kcal/mol. Further, the Tm in data set [2] was 45 °C.

GATCCCTTTCGGGATC ((((((....)))))): the folding enthalpy in data set [1] was -48.2 kcal/mol. For the same sequence, the Tm in data set [2] turned out to be 60.1 °C.

Take GCGGCGGCCGC ((((...)))): in data set [1], the folding enthalpy is -22.6 kcal/mol. The Tm in data set [2] worked out at 61.3 °C.

In the case of GCGTGGGGAAACCTACGC ((((.((....)).)))), in data set [1], the folding enthalpy was -41.3 kcal/mol. In addition, the Tm in data set [2] was 58.7 °C.

With GATCCACGACTGGATC ((((((....)))))), in data set [1], the folding enthalpy was -31.4 kcal/mol. Besides, the Tm in data set [2] was 48.8 °C.

On to GATGGGGGAAACTCCGTC ((.((.(....).)).)), for which the folding enthalpy in data set [1] is -20.2 kcal/mol. In addition, the Tm in data set [2] was determined as 38 °C.

GCCCGCCCGAAAGGGGGC (((..(((....)))))): the folding enthalpy in data set [1] was -13.2 kcal/mol. The Tm in data set [2] was found to be 60.2 °C.

Turning to GGGGCCGAAAGGCGTCCC ((((((....)))..))), the folding enthalpy in data set [1] is -13.5 kcal/mol. Further, the Tm in data set [2] came out at 53.5 °C.

For TCTGTGAAAACAGA (((((....))))), the folding enthalpy in data set [1] was -17.6 kcal/mol. Further, in data set [2], the Tm is 42.4 °C.

With GAGGGCGGAAACGTCCTC ((((.((....)).)))), the folding enthalpy in data set [1] is -47 kcal/mol. Further, the Tm in data set [2] is 59.1 °C.

Consider GGATCAGGAAACTGGTCC (((.(((....))).))), for which, in data set [1], the folding enthalpy is -39.2 kcal/mol. For the same sequence, the Tm in data set [2] was 51.3 °C.

In the case of GGATCCGAAAGGAATTCC ((((((....)))..))), the folding enthalpy in data set [1] is -14.1 kcal/mol. For the same sequence, the Tm in data set [2] was determined as 32.2 °C.

Turning to GTCGAGGGAAACCCCGAC ((((.((....)).)))), the folding enthalpy in data set [1] is -38.9 kcal/mol. The Tm in data set [2] was 52 °C.

Consider GGATGTGGAAACATATCC ((((.((....)).)))), for which the folding enthalpy in data set [1] is -28.7 kcal/mol. Moreover, the Tm in data set [2] worked out at 44.9 °C.

Regarding GTAGGCGGAAACGCCCAC ((.((((....)))).)), in data set [1], the folding enthalpy was -10.2 kcal/mol. In data set [2], the Tm amounted to 41.1 °C.

Regarding GATGGGCGAAAGCCAATC (((.(((....))).))), the folding enthalpy in data set [1] was -23.9 kcal/mol. Besides, the Tm in data set [2] stood at 51.2 °C.

Take GTGGACGGAAACGTCCGC (.(((((....))))).): the folding enthalpy in data set [1] was -18.4 kcal/mol. Further, the Tm in data set [2] came to 62 °C.

On to GGTGTCCGAAAGGAACC (((.(((....)))))), for which, in data set [1], the folding enthalpy was -19.8 kcal/mol. The Tm in data set [2] turned out to be 48.3 °C.

As for CGCGCGGAAACGCAAGCG ((((((....)))..))), the folding enthalpy in data set [1] is -34 kcal/mol. For the same sequence, the Tm in data set [2] amounted to 56.8 °C.
